Laboratory results reported in ChEMBL document CHEMBL3352045, “Ionic liquid catalyzed synthesis of 2-(indole-3-yl)-thiochroman-4-ones and their novel antifungal activities” (2015).
In brackets after ≈: the same amount, converted by molar mass.

How the values were obtained:
Type in all cases: functional
Cryptococcus neoformans = test: Antifungal activity against Cryptococcus neoformans after 2 to 7 days by serial plate dilution method
In short: (§1)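 Compounds dissolved as DMSO stocks and serially diluted in RPMI 1640 buffered with MOPS, giving final concentrations of 128–0.25. Individual fungal inoculum added to each well. Incubated in triplicate at 37 °C for 2–7 days. MIC read as the lowest concentration with no visible growth. Amphotericin B and fluconazole served as positive controls.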

Candida albicans = test: Antifungal activity against Candida albicans after 2 to 7 days by serial plate dilution method; in short: as §1
Epidermophyton floccosum = test: Antifungal activity against Epidermophyton floccosum after 2 to 7 days by serial plate dilution method; in short: as §1
Mucor racemosus = test: Antifungal activity against Mucor racemosus after 2 to 7 days by serial plate dilution method
Nannizzia gypsea = test: Antifungal activity against Microsporum gypseum after 2 to 7 days by serial plate dilution method; in short: as §1

O=C1CC(c2c[nH]c3ccccc23)Sc2ccc(F)cc21 (stereo not given)
MIC (Cryptococcus neoformans): 64 µg/mL (≈ 215 µM)
MIC (Candida albicans): 128 µg/mL (≈ 430 µM)
MIC (Epidermophyton floccosum): 32 µg/mL (≈ 108 µM)
MIC (Mucor racemosus): 32 µg/mL (≈ 108 µM)
MIC (Nannizzia gypsea): 32 µg/mL (≈ 108 µM)

Cc1ccc2c(c1)C(=O)CC(c1c[nH]c3ccccc13)S2 (stereo not given)
MIC (Cryptococcus neoformans): 32 µg/mL (≈ 109 µM)
MIC (Candida albicans): 128 µg/mL (≈ 436 µM)
MIC (Epidermophyton floccosum): > 128 µg/mL
MIC (Mucor racemosus): 128 µg/mL (≈ 436 µM)
MIC (Nannizzia gypsea): > 128 µg/mL

O=C1CC(c2c[nH]c3ccccc23)Sc2ccc(Cl)cc21 (stereo not given)
MIC (Cryptococcus neoformans): 32 µg/mL (≈ 102 µM)
MIC (Candida albicans): 64 µg/mL (≈ 204 µM)
MIC (Epidermophyton floccosum): 32 µg/mL (≈ 102 µM)
MIC (Mucor racemosus): 64 µg/mL (≈ 204 µM)
MIC (Nannizzia gypsea): 64 µg/mL (≈ 204 µM)

O=C1CC(c2c[nH]c3ccc(Cl)cc23)Sc2ccc(Cl)cc21 (stereo not given)
MIC (Cryptococcus neoformans): 4 µg/mL (≈ 11.5 µM)
MIC (Candida albicans): 64 µg/mL (≈ 184 µM)
MIC (Epidermophyton floccosum): 8 µg/mL (≈ 23 µM)
MIC (Mucor racemosus): 8 µg/mL (≈ 23 µM)
MIC (Nannizzia gypsea): 16 µg/mL (≈ 45.9 µM)

Cn1cc(C2CC(=O)c3cc(Cl)ccc3S2)c2ccccc21 (stereo not given)
MIC (Cryptococcus neoformans): 128 µg/mL (≈ 390 µM)
MIC (Candida albicans): 64 µg/mL (≈ 195 µM)
MIC (Epidermophyton floccosum): 128 µg/mL (≈ 390 µM)
MIC (Mucor racemosus): 32 µg/mL (≈ 97.6 µM)
MIC (Nannizzia gypsea): 128 µg/mL (≈ 390 µM)

O=C1CC(c2c[nH]c3ccccc23)Sc2c(F)cccc21 (stereo not given)
MIC (Cryptococcus neoformans): 16 µg/mL (≈ 53.8 µM)
MIC (Candida albicans): 32 µg/mL (≈ 108 µM)
MIC (Epidermophyton floccosum): 8 µg/mL (≈ 26.9 µM)
MIC (Mucor racemosus): 32 µg/mL (≈ 108 µM)
MIC (Nannizzia gypsea): 8 µg/mL (≈ 26.9 µM)

O=C1CC(c2c[nH]c3ccc(Cl)cc23)Sc2c(F)cccc21 (stereo not given)
MIC (Cryptococcus neoformans): 4 µg/mL (≈ 12.1 µM)
MIC (Candida albicans): 32 µg/mL (≈ 96.4 µM)
MIC (Epidermophyton floccosum): 4 µg/mL (≈ 12.1 µM)
MIC (Mucor racemosus): 8 µg/mL (≈ 24.1 µM)
MIC (Nannizzia gypsea): 8 µg/mL (≈ 24.1 µM)

O=C1CC(c2c[nH]c3ccc(O)cc23)Sc2c(F)cccc21 (stereo not given)
MIC (Cryptococcus neoformans): 8 µg/mL (≈ 25.5 µM)
MIC (Candida albicans): 16 µg/mL (≈ 51.1 µM)
MIC (Epidermophyton floccosum): 4 µg/mL (≈ 12.8 µM)
MIC (Mucor racemosus): 16 µg/mL (≈ 51.1 µM)
MIC (Nannizzia gypsea): 16 µg/mL (≈ 51.1 µM)

Cc1cccc2c1SC(c1c[nH]c3ccccc13)CC2=O (stereo not given)
MIC (Cryptococcus neoformans): 64 µg/mL (≈ 218 µM)
MIC (Candida albicans): 64 µg/mL (≈ 218 µM)
MIC (Epidermophyton floccosum): 128 µg/mL (≈ 436 µM)
MIC (Mucor racemosus): 64 µg/mL (≈ 218 µM)
MIC (Nannizzia gypsea): 64 µg/mL (≈ 218 µM)

Cc1cccc2c1SC(c1cn(C)c3ccccc13)CC2=O (stereo not given)
MIC (Cryptococcus neoformans): 32 µg/mL (≈ 104 µM)
MIC (Candida albicans): 128 µg/mL (≈ 416 µM)
MIC (Epidermophyton floccosum): 64 µg/mL (≈ 208 µM)
MIC (Mucor racemosus): 64 µg/mL (≈ 208 µM)
MIC (Nannizzia gypsea): 32 µg/mL (≈ 104 µM)

Cn1cc(C2CC(=O)c3cccc(Cl)c3S2)c2ccccc21 (stereo not given)
MIC (Cryptococcus neoformans): 64 µg/mL (≈ 195 µM)
MIC (Candida albicans): 32 µg/mL (≈ 97.6 µM)
MIC (Epidermophyton floccosum): 32 µg/mL (≈ 97.6 µM)
MIC (Mucor racemosus): 32 µg/mL (≈ 97.6 µM)
MIC (Nannizzia gypsea): 32 µg/mL (≈ 97.6 µM)

Cc1cc2c(cc1F)SC(c1c[nH]c3ccccc13)CC2=O (stereo not given)
MIC (Cryptococcus neoformans): 64 µg/mL (≈ 206 µM)
MIC (Candida albicans): > 128 µg/mL
MIC (Epidermophyton floccosum): 64 µg/mL (≈ 206 µM)
MIC (Mucor racemosus): 128 µg/mL (≈ 411 µM)
MIC (Nannizzia gypsea): 64 µg/mL (≈ 206 µM)

Cc1cc(C)c2c(c1)C(=O)CC(c1c[nH]c3ccccc13)S2 (stereo not given)
MIC (Cryptococcus neoformans): 32 µg/mL (≈ 104 µM)
MIC (Candida albicans): 64 µg/mL (≈ 208 µM)
MIC (Epidermophyton floccosum): 128 µg/mL (≈ 416 µM)
MIC (Mucor racemosus): 128 µg/mL (≈ 416 µM)
MIC (Nannizzia gypsea): 64 µg/mL (≈ 208 µM)

Cc1cc(C)c2c(c1)C(=O)CC(c1c[nH]c3ccc(Cl)cc13)S2 (stereo not given)
MIC (Cryptococcus neoformans): 16 µg/mL (≈ 46.8 µM)
MIC (Candida albicans): 32 µg/mL (≈ 93.6 µM)
MIC (Epidermophyton floccosum): 16 µg/mL (≈ 46.8 µM)
MIC (Mucor racemosus): 32 µg/mL (≈ 93.6 µM)
MIC (Nannizzia gypsea): 16 µg/mL (≈ 46.8 µM)

Cc1cc(C)c2c(c1)C(=O)CC(c1c[nH]c3ccc(O)cc13)S2 (stereo not given)
MIC (Cryptococcus neoformans): 16 µg/mL (≈ 49.5 µM)
MIC (Candida albicans): 64 µg/mL (≈ 198 µM)
MIC (Epidermophyton floccosum): 16 µg/mL (≈ 49.5 µM)
MIC (Mucor racemosus): 32 µg/mL (≈ 98.9 µM)
MIC (Nannizzia gypsea): 16 µg/mL (≈ 49.5 µM)

C[C@@H]1[C@H](O)[C@@H](C)/C=C/C=C/C=C/C=C/C=C/C=C/C=C/[C@H](O[C@@H]2O[C@H](C)[C@@H](O)[C@H](N)[C@@H]2O)C[C@@H]2O[C@](O)(C[C@@H](O)C[C@@H](O)[C@H](O)CC[C@@H](O)C[C@@H](O)CC(=O)O[C@H]1C)C[C@H](O)[C@H]2C(=O)O [AMPHOTERICIN B]
MIC (Cryptococcus neoformans): 4 µg/mL (≈ 4.33 µM)
MIC (Candida albicans): 2 µg/mL (≈ 2.16 µM)
MIC (Epidermophyton floccosum): 2 µg/mL (≈ 2.16 µM)
MIC (Mucor racemosus): 4 µg/mL (≈ 4.33 µM)
MIC (Nannizzia gypsea): 2 µg/mL (≈ 2.16 µM)

OC(Cn1cncn1)(Cn1cncn1)c1ccc(F)cc1F [FLUCONAZOLE]
MIC (Cryptococcus neoformans): 8 µg/mL (≈ 26.1 µM)
MIC (Candida albicans): 32 µg/mL (≈ 104 µM)
MIC (Epidermophyton floccosum): 32 µg/mL (≈ 104 µM)
MIC (Mucor racemosus): 32 µg/mL (≈ 104 µM)
MIC (Nannizzia gypsea): 64 µg/mL (≈ 209 µM)
